# Experimental data as given in ChEMBL document CHEMBL1141042, “Correlation of cytotoxic activity of betulinines and their hydroxy analogues” (Bioorg Med Chem Lett, 2005).
# Tests used:
# Assay type in all cases: functional, cell-based
# PC-3 = assay: Concentration required to kill 50 % of human prostate cancer PC3 cells
# Summary of the method: (§1)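 MTT assay. Cells at 2500–30,000/well were preincubated 24 h at 37 C, 5% CO2. Fourfold dilutions of compound in 10% DMSO were added, in duplicate, and exposure ran 72 h at 37 C. MTT was then added for 1–4 h, formazan was dissolved in 10% SDS (pH 5.5) overnight, and OD was read at 540 nm. Survival was calculated versus control wells, with IC50 from dose–response curves.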
# HT-29 = assay: Concentration required to kill 50 % of human colon cancer cell line HT-29; summary of the method: as §1
# CCRF-CEM = assay: Concentration required to kill 50 % of human T-lymphoblastic leukemia cell line (CEM); summary of the method: as §1
# K562 [1] = assay: Concentration required to kill 50 % of human chronic myelogenous leukemia cell line K562; summary of the method: as §1
# K562 [2] = assay: Concentration required to kill 50 % of human paclitaxel-resistant subline of K562 cells (K-562-Tax); summary of the method: as §1
# SK-MEL-2 = assay: Concentration required to kill 50 % of human melanoma SK-MEL2 cells; summary of the method: as §1
# [3] = Homo sapiens, PC-3, read-out: IC50
# [4] = Homo sapiens, HT-29, read-out: IC50
# [5] = Homo sapiens, CCRF-CEM, read-out: IC50
# [6] = Homo sapiens, K562, read-out: IC50
# [7] = Homo sapiens, SK-MEL-2, read-out: IC50
SMILES,IC50 (PC-3; [3]) [µM],IC50 (HT-29; [4]) [µM],IC50 (CCRF-CEM; [5]) [µM],IC50 (K562 [1]; [6]) [µM],IC50 (K562 [2]; [6]) [µM],IC50 (SK-MEL-2; sk-mel-2) [uM l-1],IC50 (SK-MEL-2; [7]) [µM],IC50 (PC-3; pc-3) [uM l-1],IC50 (HT-29; ht-29) [uM l-1],IC50 (CCRF-CEM; ccrf-cem) [uM l-1],IC50 (K562 [2]; k562) [uM l-1],IC50 (K562 [1]; k562) [uM l-1]
CC(C)C1=C2C3CCC4[C@@]5(C)CC[C@H](O)C(C)(C)C5CC[C@@]4(C)[C@]3(C)CC[C@@]2(C(=O)OCc2ccccc2)CC1=O (some centres not stated),37,21,26,27,28,156,,,,,,
COC(=O)[C@@]12CC[C@]3(C)C(CCC4[C@@]5(C)CC[C@H](OC(C)=O)C(C)(C)C5CC[C@]43C)C1=C(C(C)C)C(=O)C2=O (some centres not stated),34,33,16,29,36,,87,,,,,
CC(=O)O[C@H]1CC[C@@]2(C)C(CC[C@]3(C)C2CCC2C4=C(C(C)C)C(=O)C[C@]4(CO)CC[C@]23C)C1(C)C (some centres not stated),39,33,28,37,35,,84,,,,,
CCOC(=O)[C@@]12CC[C@]3(C)C(CCC4[C@@]5(C)CC[C@H](OC(C)=O)C(C)(C)C5CC[C@]43C)C1=C(C(C)C)C(=O)C2 (some centres not stated),,,,59,,216,,244,224,102,206,
CC(C)C1=C2C3CCC4[C@@]5(C)CC[C@H](O)C(C)(C)C5CC[C@@]4(C)[C@]3(C)CC[C@@]2(C(=O)O)CC1=O (some centres not stated),40,33,29,30,34,160,,,,,,
COC(=O)[C@@]12CC[C@]3(C)C(CCC4[C@@]5(C)CC[C@H](O)C(C)(C)C5CC[C@]43C)C1=C(C(C)C)C(=O)C2 (some centres not stated),38,38,26,38,36,,80,,,,,
CC(=O)OC[C@@]1(C(=O)O)CC[C@]2(C)C(CCC3[C@@]4(C)CC[C@H](OC(=O)CCl)C(C)(C)C4CC[C@]32C)C1=O (some centres not stated),2.3,3.6,1,0.2,0.4,,1.3,,,,,
C=C1CC[C@]2(C)C(CCC3[C@@]4(C)CC[C@H](OC(C)=O)C(C)(C)C4CC[C@]32C)C1=O (some centres not stated),,,,0.4,1.1,,2.1,143,129,> 250,,
CC(=O)OC[C@@]12CC[C@]3(C)C(CCC4[C@@]5(C)CC[C@H](OC(=O)CCl)C(C)(C)C5CC[C@]43C)C1=C(C(C)C)C(=O)OC2=O (some centres not stated),,,,,,121,,250,216,162,220,181
CC(C)C1=C2C3CCC4[C@@]5(C)CC[C@H](O)C(C)(C)C5CC[C@@]4(C)[C@]3(C)CC[C@@]2(CO)CC1=O (some centres not stated),,,,,,> 250,,> 250,> 250,> 250,> 250,> 250
CC(=O)OC[C@@]12CC[C@]3(C)C(CCC4[C@@]5(C)CC[C@H](OC(=O)CCl)C(C)(C)C5CC[C@]43C)C1=C(C(C)C)C(=O)C2 (some centres not stated),,,44,,97,229,,242,110,,,110
CC(=O)O[C@H]1CC[C@@]2(C)C(CC[C@]3(C)C2CCC2C4=C(C(C)C)C(=O)C[C@]4(C(=O)OCc4ccccc4)CC[C@]23C)C1(C)C (some centres not stated),,,,,,250,,250,250,250,250,245
CCOC(=O)[C@@]12CC[C@]3(C)C(CCC4[C@@]5(C)CC[C@H](OC(C)=O)C(C)(C)C5CC[C@]43C)C1=C(C(C)C)C(=O)C2=O (some centres not stated),87,93,38,59,,148,,,,,130,
CC(=O)OC[C@@]12CC[C@]3(C)C(CCC4[C@@]5(C)CC[C@H](OC(C)=O)C(C)(C)C5CC[C@]43C)C1=C(C(C)C)C(=O)C2 (some centres not stated),,,,,,> 250,,> 250,> 250,> 250,> 250,> 250
CC(=O)OC[C@@]12CC[C@]3(C)C(CCC4[C@@]5(C)CC[C@H](OC(=O)CCl)C(C)(C)C5CC[C@]43C)C1=C(C(C)C)C(=O)C2=O (some centres not stated),,,,,,170,,208,> 250,242,> 250,231
CCOC(=O)[C@@]12CC[C@]3(C)C(CCC4[C@@]5(C)CC[C@H](O)C(C)(C)C5CC[C@]43C)C1=C(C(C)C)C(=O)C2 (some centres not stated),33,13,18,17,19,,80,,,,,
COC(=O)[C@@]12CC[C@]3(C)C(CCC4[C@@]5(C)CC[C@H](O)C(C)(C)C5CC[C@]43C)C1=C(C(C)C)C(=O)C2=O (some centres not stated),72,54,44,35,46,138,,,,,,
COC(=O)[C@@]12CC[C@]3(C)C(CCC4[C@@]5(C)CC[C@H](OC(C)=O)C(C)(C)C5CC[C@]43C)C1=C(C(C)C)C(=O)C2 (some centres not stated),,,44,34,96,165,,246,149,,,
CCOC(=O)[C@@]12CC[C@]3(C)C(CCC4[C@@]5(C)CC[C@H](O)C(C)(C)C5CC[C@]43C)C1=C(C(C)C)C(=O)C2=O (some centres not stated),,,,,85,140,,165,176,210,,239
CC(=O)OC[C@@]12CC[C@]3(C)C(CCC4[C@@]5(C)CC[C@H](O)C(C)(C)C5CC[C@]43C)C1=C(C(C)C)C(=O)C2 (some centres not stated),,93,,39,59,,85,163,,250,,
CC(=O)O[C@H]1CC[C@@]2(C)C(CC[C@]3(C)C2CCC2C4=C(C(C)C)C(=O)C[C@]4(C(=O)O)CC[C@]23C)C1(C)C (some centres not stated),,,,,,128,,117,149,> 250,> 250,> 250
C=C(C)[C@@H]1CC[C@]2(CO)CC[C@]3(C)[C@H](CC[C@@H]4[C@@]5(C)CC[C@H](O)C(C)(C)[C@@H]5CC[C@]43C)[C@@H]12 [BETULIN],,,,,,> 250,,> 250,> 250,> 250,> 250,> 250
